Measurements from PMC10466730 (Cancer cell, 2023).

Key:
[1] = biological target: CK1α (Homo sapiens, UniProt P48729+Q96SW2); test: Western blot of CK1α in MOLM-13 cells; format: cell-based; settings: MOLM-13
Method in brief: (§1)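 MOLM-13 cells (1 × 10⁶) were treated 24 h with test compound diluted from DMSO stocks. Cells were pelleted, washed with PBS, lysed in Laemmli buffer by vortexing for 10 min, and boiled at 95 °C for 5 min. Lysates were resolved on 4–15% gradient SDS-PAGE, transferred to PVDF and immunoblotted with target-specific antibodies.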

[2] = biological target: IKZF2 (Homo sapiens, UniProt Q96SW2+Q9UKS7); test: Western blot of IKZF2 in MOLM-13 cells; format: cell-based; settings: MOLM-13, 24 h
Chain of IKZF2 (Q9UKS7 whole entry): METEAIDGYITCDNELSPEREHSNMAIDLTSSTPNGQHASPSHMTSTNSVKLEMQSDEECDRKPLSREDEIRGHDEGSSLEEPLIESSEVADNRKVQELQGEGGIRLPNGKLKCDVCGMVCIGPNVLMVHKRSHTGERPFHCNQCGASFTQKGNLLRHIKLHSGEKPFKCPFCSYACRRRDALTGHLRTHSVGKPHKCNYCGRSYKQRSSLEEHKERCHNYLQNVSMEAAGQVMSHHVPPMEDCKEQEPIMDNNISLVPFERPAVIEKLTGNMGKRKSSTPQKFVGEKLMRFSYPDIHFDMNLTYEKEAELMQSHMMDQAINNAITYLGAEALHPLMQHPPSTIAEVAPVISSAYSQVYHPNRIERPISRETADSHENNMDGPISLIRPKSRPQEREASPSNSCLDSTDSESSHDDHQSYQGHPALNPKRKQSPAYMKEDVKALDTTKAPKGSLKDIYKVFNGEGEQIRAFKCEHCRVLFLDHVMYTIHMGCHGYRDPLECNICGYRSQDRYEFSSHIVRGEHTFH
Chain of IKZF2 (Q96SW2 whole entry): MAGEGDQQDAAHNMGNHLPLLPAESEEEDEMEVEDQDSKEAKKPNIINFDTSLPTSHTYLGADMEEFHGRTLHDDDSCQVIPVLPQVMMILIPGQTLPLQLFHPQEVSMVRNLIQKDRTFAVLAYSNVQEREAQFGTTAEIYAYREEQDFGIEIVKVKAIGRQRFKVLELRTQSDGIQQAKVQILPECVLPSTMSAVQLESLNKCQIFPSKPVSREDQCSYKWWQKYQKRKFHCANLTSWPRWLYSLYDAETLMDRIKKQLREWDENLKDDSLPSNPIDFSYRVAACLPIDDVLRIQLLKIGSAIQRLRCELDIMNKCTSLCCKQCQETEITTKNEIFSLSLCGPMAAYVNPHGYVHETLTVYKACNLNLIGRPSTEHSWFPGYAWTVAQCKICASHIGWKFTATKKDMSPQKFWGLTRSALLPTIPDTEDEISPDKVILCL
Chain of IKZF2 (Q16531 whole entry partner): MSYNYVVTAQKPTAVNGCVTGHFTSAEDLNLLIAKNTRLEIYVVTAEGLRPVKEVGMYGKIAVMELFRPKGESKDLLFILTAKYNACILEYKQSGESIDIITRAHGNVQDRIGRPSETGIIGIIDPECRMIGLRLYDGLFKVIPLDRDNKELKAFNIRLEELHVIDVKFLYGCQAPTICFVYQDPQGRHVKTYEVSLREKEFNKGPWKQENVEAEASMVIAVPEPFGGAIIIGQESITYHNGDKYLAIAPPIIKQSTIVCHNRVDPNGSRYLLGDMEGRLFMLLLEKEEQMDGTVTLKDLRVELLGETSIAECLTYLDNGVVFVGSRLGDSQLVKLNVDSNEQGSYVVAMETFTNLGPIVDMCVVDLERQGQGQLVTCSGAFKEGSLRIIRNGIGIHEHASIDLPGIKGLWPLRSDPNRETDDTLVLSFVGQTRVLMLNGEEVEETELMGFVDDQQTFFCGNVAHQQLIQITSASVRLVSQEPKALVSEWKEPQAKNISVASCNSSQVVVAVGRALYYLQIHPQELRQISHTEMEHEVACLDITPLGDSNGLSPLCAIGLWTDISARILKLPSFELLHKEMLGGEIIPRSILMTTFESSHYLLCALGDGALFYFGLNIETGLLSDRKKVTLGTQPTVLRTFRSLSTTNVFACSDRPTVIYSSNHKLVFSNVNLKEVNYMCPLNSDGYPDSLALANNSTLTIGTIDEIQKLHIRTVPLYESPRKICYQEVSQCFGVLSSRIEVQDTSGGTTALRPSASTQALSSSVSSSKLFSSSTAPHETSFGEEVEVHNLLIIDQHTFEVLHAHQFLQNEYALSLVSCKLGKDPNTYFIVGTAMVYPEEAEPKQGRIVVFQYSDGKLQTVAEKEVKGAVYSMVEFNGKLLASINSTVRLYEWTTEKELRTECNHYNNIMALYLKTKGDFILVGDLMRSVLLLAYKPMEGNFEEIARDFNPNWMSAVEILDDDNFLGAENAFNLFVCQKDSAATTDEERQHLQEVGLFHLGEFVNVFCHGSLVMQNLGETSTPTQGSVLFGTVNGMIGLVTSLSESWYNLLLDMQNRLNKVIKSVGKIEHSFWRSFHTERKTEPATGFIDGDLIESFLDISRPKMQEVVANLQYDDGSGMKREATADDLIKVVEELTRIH
Method in brief: as §1

[3] = tested on: MOLM-13 cells; test: Viability assay in MOLM-13 cells; format: cell-based, human; settings: MOLM-13, 72 h, unlike lenalidomide, Figure 1E
Method in brief: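 Human AML cell lines were plated at 10,000 cells per well with increasing test compound up to 100 μM for 72 h at 37 °C, 5% CO₂. CellTiter-Glo was added 1:1 for 15 min at room temperature and luminescence was read; MTT was used as an alternative read-out. Percent viability was fitted by non-linear regression to give IC50. Three independent experiments, triplicates.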

Chain of CK1α (P48729 whole entry): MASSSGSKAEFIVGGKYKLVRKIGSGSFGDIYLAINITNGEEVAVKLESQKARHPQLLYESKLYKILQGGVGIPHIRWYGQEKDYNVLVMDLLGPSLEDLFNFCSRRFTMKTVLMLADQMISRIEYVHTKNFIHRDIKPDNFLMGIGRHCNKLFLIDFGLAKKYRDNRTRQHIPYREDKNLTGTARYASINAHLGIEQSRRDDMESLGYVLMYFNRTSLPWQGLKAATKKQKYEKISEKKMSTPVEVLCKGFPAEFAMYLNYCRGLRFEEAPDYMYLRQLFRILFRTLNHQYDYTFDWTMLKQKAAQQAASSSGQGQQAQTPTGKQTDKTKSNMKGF
Chain of CK1α (Q96SW2 whole entry): as the sequence (Q96SW2 whole entry) above
Chain of CK1α (Q16531 whole entry partner): as the sequence (Q16531 whole entry partner) above

Structure (SMILES) | CK1α degradation (Western blot) [1] | IKZF2 degradation (Western blot) [2] | cellular growth inhibition [3]
COc1ccc2cc(C(=O)Nc3ccc4c(c3)CN(C3CCC(=O)N(C)C3=O)C4=O)ccc2c1 (centres unmarked) [Me-DEG-35, 6-methoxy-N-(2-(1-methyl-2,6-dioxopiperidin-3-yl)-1-oxoisoindolin-5-yl)-2-naphthamide] | rescued IKZF2 and CK1α degradation | rescued IKZF2 and CK1α degradation | –
O=C1CCC(N2Cc3cc(NC(=O)c4ccc5ccccc5c4)ccc3C2=O)C(=O)N1 (centres unmarked) [DEG-9, N-(2-(2,6-dioxopiperidin-3-yl)-1-oxoisoindolin-5-yl)-2-naphthamide] | – | dose-dependent degradation | inhibited cellular growth
COc1ccc2cc(CNc3ccc4c(c3)CN(C3CCC(=O)NC3=O)C4=O)ccc2c1 (centres unmarked) [CH2-DEG-35, 3-(5-(((6-methoxynaphthalen-2-yl)methyl)amino)-1-oxoisoindolin-2-yl)piperidine-2,6-dione] | but not CH2-DEG-35 efficiently degraded | – | –
